Laboratory results reported in ChEMBL document CHEMBL4665625, “New pyrido[3,4-g]quinazoline derivatives as CLK1 and DYRK1A inhibitors: synthesis, biological evaluation and binding mode analysis” (Eur J Med Chem, 2019).

What was measured:
[1] = biological target: T1, Cyclin-dependent kinase 5/CDK5 activator 1 (Homo sapiens) (UniProt Q00535+Q15078); assay: Inhibition of recombinant human CDK5/p25 expressed in bacteria assessed as residual activity at 10 uM using histone H1 as substrate in presence of [gamma-33P]ATP relative to control
Method in brief: (§1)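 Human recombinant CDK5/p25 (bacterially expressed) assayed with 0.8 μg/μl histone H1 as substrate and 15 μM [γ-33P]ATP. Residual activity versus DMSO controls, triplicate.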

[2] = biological target: T1, Cyclin-dependent kinase 5/CDK5 activator 1 (Homo sapiens); assay: Inhibition of recombinant human CDK5/p25 expressed in bacteria assessed as residual activity at 1 uM using histone H1 as substrate in presence of [gamma-33P]ATP relative to control; method in brief: as §1
[3] = biological target: Dual specificity protein kinase CLK1 (Mus musculus) (UniProt P22518); assay: Inhibition of recombinant mouse CLK1 expressed in bacteria assessed as residual activity at 10 uM using GRSRSRSRSRSR as substrate in presence of [gamma-33P]ATP relative to control
[4] = biological target: Dual specificity protein kinase CLK1 (Mus musculus) (UniProt P22518); assay: Inhibition of recombinant mouse CLK1 expressed in bacteria assessed as residual activity at 1 uM using GRSRSRSRSRSR as substrate in presence of [gamma-33P]ATP relative to control
[5] = biological target: Dual specificity tyrosine-phosphorylation-regulated kinase 1A (Rattus norvegicus) (UniProt Q63470); assay: Inhibition of rat DYRK1A kinase domain (1 to 499 residues) expressed in bacteria assessed as residual activity at 10 uM using KKISGRLSPIMTEQ as substrate in presence of [gamma-33P]ATP relative to control
Method in brief: (§2)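 Buffer: 10 mM MgCl2, 1 mM EGTA, 1 mM DTT, 25 mM Tris-HCl pH 7.5, 50 μg/ml heparin, 0.15 mg/ml BSA.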

[6] = biological target: Dual specificity tyrosine-phosphorylation-regulated kinase 1A (Rattus norvegicus) (UniProt Q63470); assay: Inhibition of rat DYRK1A kinase domain (1 to 499 residues) expressed in bacteria assessed as residual activity at 1 uM using KKISGRLSPIMTEQ as substrate in presence of [gamma-33P]ATP relative to control; method in brief: as §2
Sus scrofa domesticus [7] = organism: Sus scrofa domesticus; assay: Inhibition of porcine brain CK1delta/epsilon assessed as residual activity at 10 uM using RRKHAAIGSpAYSITA as substrate in presence of [gamma-33P]ATP relative to control; type: tissue-based
Sus scrofa domesticus [8] = organism: Sus scrofa domesticus; assay: Inhibition of porcine brain CK1delta/epsilon assessed as residual activity at 1 uM using RRKHAAIGSpAYSITA as substrate in presence of [gamma-33P]ATP relative to control; type: tissue-based
[9] = biological target: T2, Glycogen synthase kinase-3 (Sus scrofa) (UniProt B2LUN4+I6LNT8); assay: Inhibition of porcine brain GSK-3alpha/beta assessed as residual activity at 10 uM using YRRAAVPPSPSLSRHSSPHQSpEDEEE as substrate in presence of [gamma-33P]ATP relative to control; type: tissue-based; details: Sus scrofa domesticus
[10] = biological target: T2, Glycogen synthase kinase-3 (Sus scrofa); assay: Inhibition of porcine brain GSK-3alpha/beta assessed as residual activity at 1 uM using YRRAAVPPSPSLSRHSSPHQSpEDEEE as substrate in presence of [gamma-33P]ATP relative to control; type: tissue-based; details: Sus scrofa domesticus
Method in brief: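 Affinity-purified porcine brain GSK-3α/β with 0.01 µg/µl GS-1 peptide (phosphoserine-primed) as substrate and 15 µM [γ-33P]ATP. Buffer was 25 mM Tris-HCl pH 7.5, 10 mM MgCl2, 1 mM EGTA, 1 mM DTT, 50 µg/ml heparin and 0.15 mg/ml BSA. Radioactive incorporation was compared with DMSO-dilution controls, in triplicate.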

[11] = biological target: T3, Dual specificity protein kinase CLK1 (Mus musculus, UniProt P22518); assay: Inhibition of recombinant mouse CLK1 expressed in bacteria using GRSRSRSRSRSR as substrate in presence of [gamma-33P]ATP
[12] = biological target: T4, Dual specificity tyrosine-phosphorylation-regulated kinase 1A (Rattus norvegicus, UniProt Q63470); assay: Inhibition of rat DYRK1A kinase domain (1 to 499 residues) expressed in bacteria using KKISGRLSPIMTEQ as substrate in presence of [gamma-33P]ATP; method in brief: as §2
[13] = Selectivity index, ratio of IC50 for recombinant mouse CLK1 expressed in bacteria to IC50 for rat DYRK1A kinase domain (1 to 499 residues) expressed in bacteria
[14] = Antiproliferative activity against hTERT-RPE1 cells assessed as cell viability at 2 uM after 48 hrs by CellTiter96 AQueous assay relative to control; type: cell-based, TERT-RPE1; details: human, read-out: Activity
Method in brief: (§3)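 Cells grown in McCoy's 5a (HCT116), DMEM (SH-SY5Y, MDA-MB231, U-2 OS) or DMEM:F12 (hTERT-RPE1), each with 10% fetal calf serum, 2 mM L-glutamine, penicillin/streptomycin. Exposed to compound at 2 μM for 48 h; viability read by CellTiter96 AQueous per manufacturer, as % of DMSO-treated cells. Triplicate, mean ± SD; staurosporine as positive control.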

HCT-116 = assay: Antiproliferative activity against human HCT116 cells assessed as cell viability at 2 uM after 48 hrs by CellTiter96 AQueous assay relative to control; type: functional; details: read-out: Activity; method in brief: as §3
MDA-MB-231 = assay: Antiproliferative activity against human MDA-MB-231 cells assessed as cell viability at 2 uM after 48 hrs by CellTiter96 AQueous assay relative to control; type: functional; details: read-out: Activity; method in brief: as §3
SH-SY5Y = assay: Antiproliferative activity against human SH-SY5Y cells assessed as cell viability at 2 uM after 48 hrs by CellTiter96 AQueous assay relative to control; type: functional; details: read-out: Activity; method in brief: as §3
U2OS = assay: Antiproliferative activity against human U2OS cells assessed as cell viability at 2 uM after 48 hrs by CellTiter96 AQueous assay relative to control; type: functional; details: read-out: Activity; method in brief: as §3
[15] = biological target: T3, Dual specificity protein kinase CLK1; assay: Inhibition of recombinant mouse CLK1 expressed in bacteria using GRSRSRSRSRSR as substrate measured after 30 mins in presence of ATP by ADP-Glo kinase assay
Method in brief: (§4)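 ADP-Glo luminescent kinase assay at 10 μM ATP, 30 min reaction at 30 °C; luminescence read as relative light units to derive IC50.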

[16] = biological target: T4, Dual specificity tyrosine-phosphorylation-regulated kinase 1A; assay: Inhibition of rat DYRK1A kinase domain (1 to 499 residues) expressed in bacteria using KKISGRLSPIMTEQ as substrate measured after 30 mins in presence of ATP by ADP-Glo kinase assay; method in brief: as §4

T1 sequence (Q00535 whole entry): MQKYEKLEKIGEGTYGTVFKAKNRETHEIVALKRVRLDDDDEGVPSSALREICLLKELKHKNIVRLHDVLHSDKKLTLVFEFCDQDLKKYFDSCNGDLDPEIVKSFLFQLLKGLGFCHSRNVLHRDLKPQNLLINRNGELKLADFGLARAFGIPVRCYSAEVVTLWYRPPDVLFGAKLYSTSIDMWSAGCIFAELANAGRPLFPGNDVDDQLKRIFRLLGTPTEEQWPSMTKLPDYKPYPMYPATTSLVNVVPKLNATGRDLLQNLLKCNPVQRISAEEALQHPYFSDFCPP
T1 sequence (Q15078 99-307 partner limits assumed): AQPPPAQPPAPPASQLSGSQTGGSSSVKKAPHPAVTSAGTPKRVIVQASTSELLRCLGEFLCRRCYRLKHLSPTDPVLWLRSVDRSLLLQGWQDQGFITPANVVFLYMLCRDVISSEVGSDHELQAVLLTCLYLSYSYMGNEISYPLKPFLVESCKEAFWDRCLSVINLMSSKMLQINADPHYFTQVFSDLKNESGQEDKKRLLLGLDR
Chain of Dual specificity protein kinase CLK1 (Mus musculus) (P22518 whole entry, looked up, the tested form may be a part): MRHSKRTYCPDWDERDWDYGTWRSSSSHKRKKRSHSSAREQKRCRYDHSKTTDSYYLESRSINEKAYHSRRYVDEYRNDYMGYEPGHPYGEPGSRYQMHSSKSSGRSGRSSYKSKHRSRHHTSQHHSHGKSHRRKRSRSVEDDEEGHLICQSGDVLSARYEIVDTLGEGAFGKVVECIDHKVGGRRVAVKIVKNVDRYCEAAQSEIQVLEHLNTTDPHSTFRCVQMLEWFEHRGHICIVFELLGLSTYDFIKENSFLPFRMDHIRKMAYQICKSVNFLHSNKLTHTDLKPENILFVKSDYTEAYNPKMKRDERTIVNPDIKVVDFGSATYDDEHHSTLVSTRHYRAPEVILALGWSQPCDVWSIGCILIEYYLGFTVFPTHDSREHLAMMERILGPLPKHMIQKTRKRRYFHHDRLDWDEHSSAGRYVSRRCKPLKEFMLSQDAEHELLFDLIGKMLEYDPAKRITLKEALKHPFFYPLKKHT
T3 sequence (P22518 whole entry, the tested form may be a part): as the sequence (P22518 whole entry, looked up, the tested form may be a part) above

Structure (SMILES)	Activity [1] [%]	Activity [2] [%]	Activity [3] [%]	Activity [4] [%]	Activity [5] [%]	Activity [6] [%]	Activity (Sus scrofa domesticus [7]) [%]	Activity (Sus scrofa domesticus [8]) [%]	Activity [9] [%]	Activity [10] [%]	IC50 [11] [nM]	IC50 [12] [nM]	Ratio IC50 [13]	viability at 48 h, 2 µM [14] [%]	viability at 2 µM (HCT-116) [%]	viability at 2 µM (MDA-MB-231) [%]	viability at 2 µM (SH-SY5Y) [%]	viability at 2 µM (U2OS) [%]	IC50 [15] [nM]	IC50 [16] [nM]
CN1CCN(CCCNc2ncc3cc4cnccc4c(N)c3n2)CC1	15	49	6	8	1	4	30	61	4	35	117	20	5.9	0	0	3.6	0.1	0.1		
CN(C)CCCNc1ncc2cc3cnccc3c(N)c2n1	34	77	1	14	1	17	61	96	10	36	120	120		0	0	0.4	0	0		
Nc1c2ccncc2cc2cnc(NCCCN3CCCC3)nc12	44	86	4	26	1	25	23	69	23	50		90		52	21	22	92.2	33		
CN1CCN(CCNc2ncc3cc4cnccc4c(N)c3n2)CC1	55	88	4	21	2	19	70	100	22	44	210	120		19.4	6.1	21.7	62	13		
CNc1ncc2cc3cnccc3c(N)c2n1	3	33	1	9	1	27	60	85	40	79									274	
Nc1c2ccncc2cc2cnc(NCCCN3CCOCC3)nc12	23	67	4	20	6	5	24	53	6	41	290	23	12.6	0	0.8	15	3.6	6.4		
Nc1c2ccncc2cc2cnc(NCCN3CCOCC3)nc12	10	52	4	27	1	17	34	77	24	76										197
CCN(CC)CCCNc1ncc2cc3cnccc3c(N)c2n1	20	68	2	21	2	24	45	68	22	61	160	80								
O=[N+]([O-])c1c2ccncc2cc2cnc(NCCCN3CCOCC3)nc12	60	100	3	14	10	68	38	100	15	76	120			31	16.8	39	54	27		
